Source: ChEMBL document CHEMBL3813686, “Biologically Active Acetylenic Amino Alcohol and N-Hydroxylated 1,2,3,4-Tetrahydro-β-carboline Constituents of the New Zealand Ascidian Pseudodistoma opacum” (J Nat Prod, 2016)
In brackets after ≈: the same amount, converted by molar mass. Activity calls are given as the source filed them. The rule behind the calls is not given here.

Tests used:
[1] = tested on: Mycobacterium tuberculosis; experiment: Antibacterial activity against Mycobacterium tuberculosis H37Ra after 7 days by resazurin dye based fluorescence assay; assay type: functional; conditions: 168 h
[2] = tested on: Staphylococcus aureus; experiment: Antibacterial activity against Staphylococcus aureus ATCC 25923 after 16 hrs by resazurin dye based fluorescence assay; assay type: functional; conditions: ATCC 25923, 16 h
[3] = tested on: Escherichia coli; experiment: Antibacterial activity against Escherichia coli ATCC 25922 after 16 hrs by resazurin dye based fluorescence assay; assay type: functional; conditions: ATCC 25922, 16 h
[4] = tested on: Mycobacterium tuberculosis; experiment: Antibacterial activity against Mycobacterium tuberculosis BSG001 incubated overnight by microbroth-dilution method; assay type: functional
Outline: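 M. tuberculosis H37Rv carrying a bacterial luciferase vector, grown 2 weeks at 37 °C (100 rpm) in Middlebrook 7H9 with ADC and glycerol. Assay medium was 7H9 without Tween or kanamycin. Compounds in DMSO were tested in doubling dilutions from 64 to 1 μg/mL, with untreated and DMSO controls, incubated overnight at 37 °C. Triplicate wells per concentration; three separate experiments.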

[5] = tested on: Escherichia coli; experiment: Bactericidal activity against Escherichia coli ATCC 25922 incubated overnight by microbroth-dilution method; assay type: functional
Outline: (§1)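 Broth from the MIC wells (standard microbroth dilution, ~5 × 10^5 cfu/mL in Mueller Hinton broth) was transferred into fresh medium and incubated overnight at 37 °C, then scored for growth. Cell dilutions were also plated. MBC was taken as a reduction of at least 3 logs from the initial inoculum.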

[6] = tested on: Escherichia coli; experiment: Antibacterial activity against Escherichia coli ATCC 25922 incubated overnight by microbroth-dilution method; assay type: functional
Outline: (§2)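 Mueller Hinton broth cultures were grown overnight at 37 °C with shaking at 200 rpm. Inoculum was adjusted to approximately 5 × 10^5 cfu/mL final, confirmed by retrospective plating. Compounds were dissolved in DMSO and tested in doubling dilutions, with untreated and DMSO controls. Plates were incubated overnight at 37 °C. Each concentration was run in triplicate on three separate occasions.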

[7] = tested on: Staphylococcus aureus; experiment: Bactericidal activity against Staphylococcus aureus XEN36 incubated overnight by microbroth-dilution method; assay type: functional; outline: as §1
[8] = tested on: Mycobacterium tuberculosis; experiment: Bactericidal activity against Mycobacterium tuberculosis BSG001 incubated overnight by microbroth-dilution method; assay type: functional
Outline: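 Broth microdilution on luciferase-tagged M. tuberculosis H37Rv in 7H9 medium without Tween or kanamycin, using DMSO-dissolved compounds at 64–1 μg/mL (doubling) and incubating overnight at 37 °C. 5 μL from the MIC wells went into 195 μL fresh medium and was incubated overnight at 37 °C. Dilutions were also plated. MBC was taken as at least a 3-log drop from the initial inoculum.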

[9] = tested on: Staphylococcus aureus; experiment: Antibacterial activity against Staphylococcus aureus XEN36 incubated overnight by microbroth-dilution method; assay type: functional; outline: as §2
[10] = tested on: Plasmodium falciparum; experiment: Antiplasmodial activity against chloroquine-resistant Plasmodium falciparum FcB1/Columbia infected in erythrocytes assessed as inhibition of parasite growth after 48 hrs by 3H-hypoxanthine incorporation assay; assay type: functional, organism-based
[11] = tested on: Escherichia coli; experiment: Antibacterial activity against Escherichia coli after 24 hrs by broth macrodilution method; assay type: functional

Work on `CCCCCCCCCCC[C@H](O)[C@H](C)N` yielded an MIC [1] of 33 µM (≈ 7.57 µg/mL), an MIC [2] of 33 µM (≈ 7.57 µg/mL) and an MIC [3] of 33 µM (≈ 7.57 µg/mL).
In the case of `C=CCCC#CC#CCCCCCCC[C@H](O)CN`, the MIC [4] is reported as 85 µM, the MBC [5] is reported as > 128 µg/mL and the MIC [6] is reported as 170 µM. The MBC [7] was 32 µg/mL, the MBC [8] was 64 µg/mL and the MIC [9] was 85 µM.
Compound `N=C(N)NCCCCC1NCCc2c1n(O)c1cc(Br)ccc21` (configuration not stated) has an MIC [4] of 106 µM, an MBC [5] of 106 µM and an MIC [6] of 106 µM. The MBC [7] was 53 µM, the MBC [8] was 106 µM and the MIC [9] was 53 µM. It also gave an IC50 [10] of 3.8 µM.
With `CO[C@H]1/C=C/O[C@@]2(C)Oc3c(C)c(O)c4c(O)c(c(/C=N/N5CCN(C)CC5)c(O)c4c3C2=O)NC(=O)/C(C)=C\C=C\[C@H](C)[C@H](O)[C@@H](C)[C@@H](O)[C@@H](C)[C@H](OC(C)=O)[C@@H]1C` [RIFAMPIN] the MIC [4] was 0.161 µg/mL, the MBC [5] was 8 µg/mL and the MIC [6] was 8 µg/mL. For the same compound, the MBC [7] was 0.008 µg/mL, the MBC [8] was 0.161 µg/mL and the MIC [9] was 0.004 µg/mL.
`CCCCC/C=C\C/C=C\CC/C=C/C[C@H](O)[C@H](C)N` showed an MIC [11] of 360 µM (≈ 101 µg/mL).
For `C=CCCC#CC#CCCCCCCC[C@@H](CNC(=O)c1ccccc1)OC(=O)c1ccccc1`, the Activity [4] was “inactive”, the Activity [6] was “inactive” and the Activity [9] was “inactive”.
Work on `C=CCCCCCC/C=C\C[C@H](O)[C@H](C)N` yielded an MIC [11] of 196 µM (≈ 44.2 µg/mL).
